Compounds with a hit are over-represented: about 2.7% of the library has one in this group of screens.
E-selectin induc – induces E-selectin expression in human endothelial cells; HUVEC E-selectin immunofluorescence imaging; normalized: neutral wells 0, TNF-alpha wells 100; AID 686992; 260,000 compounds, 0.37% hits; activation, % at 7.58 µM;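 active means mean E-selectin-positive cell signal at least 10% of the positive control, reached in at least 60% of replicates, without over 20% cell loss; inconclusive means no rule given, readout overlaps actives, possibly toxicity-flagged; inactive means the rest, including those meeting only one limit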
Target sequence (P16581 whole entry, looked up): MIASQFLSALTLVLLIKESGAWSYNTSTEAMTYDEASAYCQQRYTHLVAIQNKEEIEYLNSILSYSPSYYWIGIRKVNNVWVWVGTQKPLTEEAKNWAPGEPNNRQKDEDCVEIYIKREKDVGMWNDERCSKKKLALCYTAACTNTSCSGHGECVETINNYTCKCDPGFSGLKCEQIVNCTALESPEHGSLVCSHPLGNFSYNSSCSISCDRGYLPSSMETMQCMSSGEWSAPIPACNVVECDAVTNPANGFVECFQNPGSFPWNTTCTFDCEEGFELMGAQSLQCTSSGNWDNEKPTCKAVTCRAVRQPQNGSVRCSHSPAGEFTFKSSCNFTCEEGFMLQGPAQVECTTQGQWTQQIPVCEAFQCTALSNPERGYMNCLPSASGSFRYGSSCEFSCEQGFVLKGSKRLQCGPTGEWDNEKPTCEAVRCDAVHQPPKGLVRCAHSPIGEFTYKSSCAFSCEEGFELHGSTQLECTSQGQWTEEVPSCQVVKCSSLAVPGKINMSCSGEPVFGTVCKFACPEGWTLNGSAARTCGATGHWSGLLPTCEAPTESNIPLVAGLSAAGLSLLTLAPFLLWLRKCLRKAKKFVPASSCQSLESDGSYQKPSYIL
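System: HUVEC / Compound: single concentration / Signal: immunofluorescence imaging / Read-out: percent E-selectin-positive cells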
CFTR F508del cor – correctors of CFTR F508del function in bronchial epithelial cells | CFBE cells, YFP halide quenching; stimulated with forskolin plus potentiator P3; % fluorescence drop versus neutral controls | activity (quench increase), % at 7.58 µM | 350,000 compounds, 0.36% hits;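 active means mean added fluorescence quench of at least 8% versus neutral control, with both replicates also reaching 8%; inconclusive means only one of the mean or replicate conditions met; inactive means mean below 8% and not both replicates reaching 8%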;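 further: cells transiently co-express mutant CFTR-F508del with the halide-sensitive YFP; corrector assay measuring rescue of mutant channel to the surface after 24 h compound exposure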
Env fusion inh – inhibitors of HIV Env-mediated cell fusion; HeLa-JRFL Env/CEM21 cell fusion, luciferase; inhibition, % at 12.3 µM; 360,000 compounds, 1.1% hits;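 active means mean replicate inhibition score of at least 50 and every replicate individually at or above 50; inconclusive means only one of the two criteria met; inactive means mean below 50 and not all replicates reaching 50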;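 further: 0% = plate neutral controls and 100% = maraviroc near 300 nM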
FGF22 binding – binders of recombinant human FGF22 by thermal shift; Q9HCT0; SYPRO orange fluorescence; percent of sucrose octasulfate shift, DMSO zero; activity (Tm shift, normalised), % at 9.99 µM; 340,000 compounds, 1.5% hits; AID 651658;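 active means mean Tm shift, scaled 0 neutral to 100 positive control, at about 1.3% or above, every replicate too, limit read from the data; inconclusive means no clear call, values can overlap the other calls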
S100A4 inh HTS – blocks human S100A4 binding to myosin IIA peptide; AID 652163; P26447; 360,000 compounds, 0.14% hits; S100A4/TAMRA-MyoIIA peptide fluorescence polarization; inhibition, % at 10.7 µM;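 active means mean inhibition of at least 70% across replicates, with every replicate also reaching that level; inconclusive means mean inhibition reaches 70% but some replicates fall short; inactive means mean inhibition below 70%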
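Material: S100A4 monomer protein / Buffer or medium: 50 mM HEPES pH 7.2, 10 mM CaCl2, 100 mM KCl / Times: 5 min incubation before reading / Benchmarks: neutral control DMSO, positive control TFP / Reagent: labelled myosin peptide probe, 5 nM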
Starred values were filed as active, the others as inactive; ? = inconclusive; · = no result shown; ! = not confirmed by another sample; [ ] = dose if it differs, or a comment.

SMILES	E-selectin induc	CFTR F508del cor	Env fusion inh	FGF22 binding	S100A4 inh HTS
COc1ccc2c(c1)-c1c(ssc1=S)C(C)(C)N2S(=O)(=O)c1ccc(C)cc1	3	1	72*	·	·
C=CCc1cccc(CNc2c(C)cc(C)cc2C)c1O	-1	2	-9	44*	-9
O=C(Nc1nc(-c2cccs2)cs1)c1cccc(S(=O)(=O)N2CCCCC2)c1	·	·	69*	·	·
CCN(CC1COc2ccccc2O1)C(=S)Nc1ccc(F)cc1 (configuration not stated)	·	-3	14	44*	-13
COc1ccc(/C=C2\SC(=S)N(CCC(=O)Nc3ccc(C(=O)O)cc3)C2=O)cc1	·	-1	-10	0	-1
COc1ccccc1CN1CC2(C1)[C@H](c1ccccc1)[C@H](CO)N2Cc1ccccc1	1	1	·	0	17
Nc1ccc(C(=O)NN2C(=O)[C@H](Cl)C2c2ccc(Cl)cc2)cc1 (some centres not stated)	0	6	45	1.6*	-2
C[C@@H]1CN([C@@H](C)CO)C(=O)c2cc(NS(=O)(=O)c3ccc(Cl)cc3)ccc2O[C@@H]1CN(C)Cc1ccc(C(=O)Nc2ccccc2N)cc1	7	-1	·	0	-9
O=C(C[C@@H]1C=C[C@@H](NC(=O)Nc2ccc(F)cc2)[C@H](CO)O1)NCc1cccc(F)c1	0	3	19[16.7 µM]	0	-24
O=C(C[n+]1cc(-c2ccc(Cl)cc2)n2c1CCCCC2)c1ccccc1	0	-1	-17	0	4
Cc1ccc2nc(NC(=O)c3ccc(N4C(=O)CCC4=O)cc3)sc2c1	1	2	2	43*	-2
O=C(Nc1nc(-c2ccccc2)cs1)C1CCCN(S(=O)(=O)c2ccccc2)C1 (configuration not stated)	·	·	97*	·	·
c1ccc(COc2ncnc3c2ncn3CCCNCc2ccccn2)cc1	5	-2	20	0	4
COc1ccccc1NC(=O)C(=O)NCC(c1ccco1)N1CCc2ccccc21 (configuration not stated)	5	9.8*	1	0	2
CCCNS(=O)(=O)c1ccc2c(c1)n(C)c(=O)n2C	·	1	2	0	3
O=C(C[C@@H]1C[C@@H]2c3cc(NC(=O)NC4CCCC4)ccc3O[C@@H]2[C@H](CO)O1)NCc1ccc(Oc2ccccc2)cc1	0	-2	-3[16.7 µM]	0	11
C[C@H]1CN([C@@H](C)CO)C(=O)c2cccc(NC(=O)Nc3ccc(F)cc3)c2O[C@H]1CN(C)CC1CCCCC1	34*	2	-21[16.7 µM]	-1	-7
CCCC#Cc1ccc2c(c1)O[C@@H](CN(C)C(C)=O)[C@H](C)CN([C@@H](C)CO)S2(=O)=O	0	1	17[16.7 µM]	1	5
Cc1ccc(-c2nn(-c3cc(N4CCNCC4)ccc3[N+](=O)[O-])c(=O)c3ccccc23)cc1	66*	-3	-11	0	-4
C[C@@H]1CN([C@H](C)CO)C(=O)c2cc(/C=C/c3ccccc3)cnc2O[C@@H]1CN(C)S(=O)(=O)c1ccccc1	0	0	0[16.7 µM]	0	2
O=C(C[C@@H]1CC[C@@H](NC(=O)Nc2ccc3c(c2)OCO3)[C@@H](CO)O1)NCc1ccccc1	1	-1	2[16.7 µM]	0	-5
COc1ccc(/C(N)=N/OC(=O)c2ccco2)cc1	·	-2	-71	42	-5
O=C(C(Cc1ccccc1)n1cccc1)N1CCCCC1 (configuration not stated)	0	10*	-7	0	0
C[C@@H]1CN([C@H](C)CO)C(=O)c2cc(C3=CCCC3)cnc2O[C@H]1CN(C)C(=O)Nc1ccccc1	49*	2	0[16.7 µM]	0	-10
Cc1ccc(-c2csc(N(CCCN(C)C)C(=O)c3ccco3)n2)cc1	-3	0	0	0	-17
SMILES	E-selectin induc	CFTR F508del cor	Env fusion inh	FGF22 binding	S100A4 inh HTS
CCN1CCN(CCCNC(=O)CCc2nc(-c3ccc(OC)cc3)no2)CC1	0	-1	-8	43*	-3
CCCC(=O)Nc1ccc2c(c1)C(=O)N(C)[C@H]1CC[C@@H](CC(=O)NC3CCCC3)O[C@@H]1CO2	0	-1	8[16.7 µM]	0	2
CNC[C@@H]1OCCCC[C@@H](C)Oc2ccc(NS(=O)(=O)c3cn(C)cn3)cc2C(=O)N([C@H](C)CO)C[C@@H]1C	0	3	5[16.7 µM]	0	4
Nc1ccc(NC(=O)Nc2ccc(N)cc2)cc1	0	1	-11	0	0
C[C@H](CO)N1C[C@H](C)[C@H](CN(C)S(=O)(=O)c2ccccc2)Oc2ccc(NC(=O)CCCCCC(=O)Nc3ccccc3N)cc2CC1=O	0	0	57*[16.7 µM]	0	2
CCOC(=O)C1=C(C)N(C[C@@H]2CC[C@@H](Cc3ccc(-c4ccccc4)cc3)O2)C(=O)NC1c1cccc2ccccc12 (some centres not stated)	0	0	17	0	-2
Cc1ccc(C(=O)Nc2nnc(CC(=O)N/N=C/c3ccncc3)s2)cc1	·	-1	-18	44*	-4
O=C(NCCOc1ccccc1)C1CCCCC1	4	-1	-16	43*	7
COc1ccc(/C=N/NC(=O)c2c(C)nc3ccc(Br)cn23)cc1OC	·	10*	3	0	-8
Cc1ccccc1C(=O)N/N=C/c1ccccn1	-1	1	-1	0	0
C[C@H](CO)N1C[C@H](C)[C@H](CN(C)Cc2ccc(C(=O)Nc3ccccc3N)cc2)Oc2c(NC(=O)c3ccncc3)cccc2C1=O	0	0	-12[16.7 µM]	0	-17
CC=Cc1ccc2n(c1=O)C[C@H]1[C@H](CO)[C@@H](C(=O)NCC(F)(F)F)[C@@H]2N1C(C)=O (mixture of isomers)	-2	1	·	0	-1

Source: PubChem BioAssay (Broad Institute)
